Where two headings read alike, the source gives them in different places.
Tests used:
[1] = target: T1, M2 receptor-G-protein complex (Homo sapiens, UniProt P08172); assay type: binding; conditions: for reduction of agonist affinity by GDP (factor of cooperativity β): Eqn 8, GDP-less membranes, 1 nM [3H]NMS
T1 sequence (P08172 1-466): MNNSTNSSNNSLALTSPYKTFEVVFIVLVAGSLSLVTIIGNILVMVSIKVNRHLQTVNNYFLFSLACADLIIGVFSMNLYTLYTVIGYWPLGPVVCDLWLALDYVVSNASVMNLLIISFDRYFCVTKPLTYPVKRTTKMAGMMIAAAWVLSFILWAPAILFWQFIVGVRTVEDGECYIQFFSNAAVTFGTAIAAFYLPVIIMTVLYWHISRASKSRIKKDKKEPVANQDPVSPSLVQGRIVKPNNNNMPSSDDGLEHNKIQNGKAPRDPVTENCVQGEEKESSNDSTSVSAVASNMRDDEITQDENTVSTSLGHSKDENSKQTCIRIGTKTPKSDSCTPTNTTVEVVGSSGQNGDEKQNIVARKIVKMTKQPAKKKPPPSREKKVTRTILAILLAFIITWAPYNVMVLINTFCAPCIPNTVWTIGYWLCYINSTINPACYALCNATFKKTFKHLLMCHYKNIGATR

[2] = target: T1, M2 receptor-G-protein complex; assay type: binding; conditions: for factor of cooperativity α between binding of [3H]GDP and agonist (pα): GDP-less membranes, n=3
[3] = target: T2, human M2 muscarinic receptor (Homo sapiens, UniProt P08172); test: Agonist-stimulated [35S]GTPγS binding to membranes from M2 CHO cells; assay type: biochemical; conditions: for EMAX [fold over basal]: 500 pM [35S]GTPγS, 50 µM GDP; for nH: Hill coefficient, Eqn 2
T2 sequence (P08172 1-466): T1 sequence (P08172 1-466)

[4] = target: T3, Gs/olf G-proteins (Homo sapiens, UniProt P08172); test: biochemical; assay type: biochemical, Chinese hamster
T3 sequence (P08172 1-466): T1 sequence (P08172 1-466)

[5] = target: T3, Gs/olf G-proteins; test: biochemical; assay type: binding, Chinese hamster; conditions: for pα: cooperativity between agonist and [3H]GDP binding
[6] = target: T4, Gq/11 G-proteins (Homo sapiens, UniProt P08172); assay type: binding, Chinese hamster
T4 sequence (P08172 1-466): T1 sequence (P08172 1-466)

[7] = target: T5, Gi/o G-proteins (Homo sapiens, UniProt P08172); test: biochemical; assay type: biochemical, Chinese hamster
T5 sequence (P08172 1-466): T1 sequence (P08172 1-466)

[8] = target: T4, Gq/11 G-proteins; test: [35S]GTPγS binding to Gq/11 G-proteins; assay type: biochemical, Chinese hamster
[9] = target: T2, human M2 muscarinic receptor; test: Competition of agonists with 1 nM [3H]NMS binding
[10] = target: T5, Gi/o G-proteins; test: biochemical; assay type: binding, Chinese hamster; conditions: for pα: cooperativity between agonist and [3H]GDP binding
[11] = test system: Gi/o G-proteins; test: Kinetics of 500 nM [3H]GDP binding to Gi/o G-proteins; parameters: species or system Chinese hamster
[12] = test system: G-proteins in GDP-less membranes of CHO-M2 cells; test: Equilibrium [3H]GDP binding to GDP-less membranes; parameters: species or system Chinese hamster
Procedure, shortened: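 GDP-less membranes from CHO-M2 cells were made by treatment with 1 M ammonium sulphate for 3 h at 4°C, then renatured 1 h in 20% glycerol. Incubation was 5 h at 30°C in 100 mM NaCl, 20 mM Na-HEPES, 10 mM MgCl₂ (pH 7.4) with 1 mM DTT. Assays were homologous competition at 1 or 5 µM [³H]GDP, plus saturation. Non-specific binding was taken with 50 µM GDP. Three experiments, quadruplicate; Hill-equation fits.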

[13] = test system: Gs/olf G-proteins; test: Kinetics of 500 nM [3H]GDP binding to Gs/olf G-proteins; parameters: species or system Chinese hamster; conditions: Control
[14] = test system: G-proteins in GDP-less membranes of CHO-M2 cells; test: Kinetics of [35S]GTPγS binding to GDP-less membranes; parameters: species or system Chinese hamster
Procedure, shortened: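 GDP-less CHO-M2 membranes, 30°C. Association of 1 nM [³⁵S]GTPγS was measured after 20 min pre-incubation with buffer or 100 µM agonist, ±50 µM GDP. For dissociation, membranes were preloaded 90 min with 1 nM [³⁵S]GTPγS ±50 µM GDP, then chased with 1 µM GTPγS alone or with agonist. Filtration on glass-fibre filters, scintillation counting. Three experiments in quadruplicate; exponential association/dissociation fits.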

[15] = test system: G-proteins in GDP-less membranes of CHO-M2 cells; test: Kinetics of [3H]GDP binding to GDP-less membranes; parameters: species or system Chinese hamster
Procedure, shortened: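 GDP-less CHO-M2 membranes, 30°C. Association of 500 nM [³H]GDP was measured after 20 min pre-incubation with buffer, 10 or 100 µM agonist, or 0.1 µM antagonist. For dissociation, membranes were prelabelled with 500 nM [³H]GDP for 180 min, then chased with 50 µM GDP alone or with ligand. Slow and fast rate constants came from biphasic fits.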

[16] = Control (crude membranes), fraction of receptors in low-affinity state
[17] = 1 nM [35S]GTPγS, GDP-less membranes, no GDP, no ligand
[18] = NMS (100 nM), presence of 50 µM GDP

C[N+](C)(C)Cc1ccco1 [Furmethide]
reduction of agonist affinity by GDP (factor of cooperativity β) [1]: 250 fold | factor of cooperativity α between binding of [3H]GDP and agonist (pα) ([2]; 10 µM [3H]GDP): −2.4 ± 0.3 | maximal increase of [35S]GTPγS binding (Emax) [3]: 3.1 fold increase | EMAX [fold over basal] [3]: 3.12 ± 0.08 fold over basal | nH [3]: 0.82 ± 0.05 | EC50 ([3]; read-out: half-effective concentrations (EC50), stimulation of [35S]GTPγS binding): 7000 nM | EMAX ([4]; Gs/olf): 1.70 ± 0.02 fold increase over basal binding | pEC50 ([4]; Gs/olf): 4.76 ± 0.03 | pα ([5]; Gs/olf): −1.0 ± 0.1 | pKA ([5]; Gs/olf, equilibrium dissociation constant of agonist, Eqn 7): 7.10 ± 0.05 | pα ([6]; Gq/11, cooperativity between agonist and [3H]GDP binding): −0.32 ± 0.05 | pKA ([6]; Gq/11, equilibrium dissociation constant of agonist, Eqn 7): 7.17 ± 0.06 | EMAX ([7]; Gi/o): 2.95 ± 0.09 fold increase over basal binding | pEC50 ([7]; Gi/o): 5.34 ± 0.10 | EMAX ([8]; Gq/11): 1.20 ± 0.01 fold increase over basal binding | pEC50 ([8]; Gq/11): 4.72 ± 0.06 | pKi ([9]; +1 µM GTPγS, monophasic): 4.76 ± 0.05 | pKi ([9]; +50 µM GDP, monophasic): 4.77 ± 0.05 | pKi high ([9]; Control (crude membranes)): 7.12 ± 0.09 | pKi low ([9]; Control (crude membranes)): 4.78 ± 0.08 | flow[%] [9, 16]: 50 ± 9% | flow[%] ([9]; GDP-less membranes): 9.6 ± 3.8 % | pKi high ([9]; GDP-less membranes): 7.77 ± 0.08 | pKi low ([9]; GDP-less membranes): 4.87 ± 0.09 | pα ([10]; Gi/o): −2.4 ± 0.2 | pKA ([10]; Gi/o, equilibrium dissociation constant of agonist, Eqn 7): 7.13 ± 0.05

Nc1nc2c(ncn2[C@@H]2O[C@H](COP(=O)(O)OP(=O)(O)O)[C@@H](O)[C@H]2O)c(=O)[nH]1 [GDP, guanosine diphosphate]
factor of cooperativity α between [3H]NMS and GDP ([1]; GDP-less membranes): 1 | effect of GDP on [3H]NMS binding ([1]; absence of agonist): no effect | equilibrium dissociation constant for [3H]GDP (pKA) ([2]; Eqn 7, all four agonists, mean ± SD, n=12): 5.51 ± 0.05 | Beq1 ([11]; Control): 2.1 ± 0.2 fmol·µg^−1 protein | Beq2 ([11]; Control): 1.1 ± 0.1 fmol·µg^−1 protein | f2 ([11]; Control): 37 ± 5% | koff1 ([11]; Control): 0.00583 ± 0.0005 s⁻¹ | koff2 ([11]; Control): 0.000667 ± 6.7e-05 s⁻¹ | Beq, mono-exponential fit ([11]; control conditions (absence of carbachol), n=3): 2.8 ± 0.3 fmol·µg·prot^−1 | IC50 ([12]; read-out: IC50, homologous competition, 1 µM [3H]GDP): 4480 nM | IC50 ([12]; read-out: IC50, homologous competition, 5 µM [3H]GDP): 8550 nM | Kd ([12]; read-out: KD for [3H]GDP from homologous competition): 3490 nM | Kd ([12]; read-out: KD, saturation binding, 0.3 to 10 µM [3H]GDP): 3470 ± 30 nM | Beq [13]: 0.81 ± 0.04 fmol·µg^−1 protein | koff [13]: 0.00112 ± 0.00012 s⁻¹ | Beq of [35S]GTPγS ([14]; GDP-less membranes, 50 µM GDP): 1.21 ± 0.12 fmol·µg^−1protein | decrease of equilibrium binding of [35S]GTPγS ([14]; addition of 50 µM GDP): 4.7 fold | effect on rate of dissociation of [35S]GTPγS ([14]; addition of 50 µM GDP): did not change | slowing of rate of association of [35S]GTPγS ([14]; addition of 50 µM GDP): 3.2 fold | koff fast ([15]; 500 nM [3H]GDP, no ligand): 0.00122 s⁻¹ | sites with koff slow ([15]; 500 nM [3H]GDP, no ligand): 40%

Nc1nc2c(ncn2[C@@H]2O[C@H](COP(=O)(O)OP(=O)(O)OP(O)(O)=S)[C@@H](O)[C@H]2O)c(=O)[nH]1 [GTPγS, guanosine-5′-γ−thiotriphosphate]
Beq [14, 17]: 5.66 ± 0.22 fmol·µg^−1protein | koff [14, 17]: 9e-05 ± 3.61e-06 s⁻¹

C[N+]1(C)[C@@H]2C[C@@H](OC(=O)[C@H](CO)c3ccccc3)C[C@H]1[C@@H]1O[C@@H]12 [NMS, N-methylscopolamine]
effect on [3H]GDP binding ([2]; 10 µM [3H]GDP, increasing ligand concentration): did not affect | cooperativity between NMS and GDP ([2]; Figures 6 and 7): neutral | behaviour in [35S]GTPγS binding ([3]; Figures 1 and 8): inverse agonist | Beq of [35S]GTPγS ([14]; GDP-less membranes, 50 µM GDP +100 nM NMS): 1.20 ± 0.11 fmol·µg^−1protein | effect on dissociation kinetics of [35S]GTPγS [14, 18]: did not change | slowing of association of [35S]GTPγS [14, 18]: 25% | effect on GDP dissociation ([15]; 100 nM NMS (Figure 4 right)): only slightly slows down

O=C1CCCN1CC#CCN1CCCC1 [Oxotremorine]
reduction of agonist affinity by GDP (factor of cooperativity β) [1]: 60 fold | factor of cooperativity α between binding of [3H]GDP and agonist (pα) ([2]; 10 µM [3H]GDP): −1.8 ± 0.1 | EC50 [3]: 1020 nM | maximal increase of [35S]GTPγS binding (Emax) [3]: 2.8 fold increase | EMAX [fold over basal] [3]: 2.78 ± 0.06 fold over basal | nH [3]: 0.92 ± 0.03 | EC50 [4]: 7410 nM | EMAX ([4]; Gs/olf): 1.53 ± 0.01 fold increase over basal binding | Kd [5]: 10.7 nM | pα ([5]; Gs/olf): −0.78 ± 0.08 | effect on [3H]GDP equilibrium binding ([6]; Gq/11, 10 µM [3H]GDP): no effect | EC50 [7]: 933 nM | EMAX ([7]; Gi/o): 2.72 ± 0.05 fold increase over basal binding | stimulation of [35S]GTPγS binding ([8]; Gq/11, text): no stimulation | flow[%] [9, 16]: 66 ± 8% | flow[%] ([9]; GDP-less membranes): 13 ± 4 % | change of high-affinity KI in GDP-less membranes vs control ([9]; GDP-less vs control membranes): not changed | Ki ([9]; pKi high, Control (crude membranes)): 11.7 nM | Ki ([9]; pKi high, GDP-less membranes): 11.2 nM | Ki ([9]; pKi, +1 µM GTPγS, monophasic): 550 nM | Ki ([9]; pKi, +50 µM GDP, monophasic): 417 nM | Kd [10]: 11.7 nM | pα ([10]; Gi/o): −2.1 ± 0.2

Reference: paper PMC3051377 (British Journal of Pharmacology, 2011)
